Consider 167 variants from the RNAGym collection of RNA variant scans (doi:10.1126/science.aae0568).

The chains are these.
B1: tRNA (parent)
chain: GUUCCGUUGGCGUAAUGGUAACGCGUCUCCCUCCUAAGGAGAAGACUGCGGGUUCGAGUCCCGUACGGAACG

Variants at the floor of the assay were thinned out.

Variants of B1 are the subject of the series. Put plainly: yeast fitness relative to wild type (ratio to wild type); higher = fitter; tRNA-Arg(CCU), competitive growth, 37 C, YPD. The method, boiled down:
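Variants of the tRNA-Arg(CCU) gene, chemically synthesised with a 3% per-site mutation rate at 69 sites, were placed at the native genomic locus in Saccharomyces cerevisiae. The pooled strains were competed in YPD at 37°C for 24 hours in six parallel replicates. Gene amplicons from the start population and from each end population were read by 100-nucleotide paired-end sequencing. Darwinian fitness relative to wild type came from changes in genotype frequencies; genotypes needed ≥ 100 starting reads, and estimates < 0.5 were set to 0.5.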
For G6A G23A C27U C60G G67A, the yeast fitness is at most 0.5.

For the variant U2G C49U C62U, the yeast fitness worked out at 0.565.

In the case of C5G A20U G51C C61G A65U A70C, the yeast fitness worked out at 0.565.

Take C4A U13A G63A: the yeast fitness was at most 0.5.

For the variant G12A A14G C24G C31U C55A, the yeast fitness was at most 0.5.

On to U2G C22A G56A U59G, for which the yeast fitness was at most 0.5.

Turning to C5A C34G C66U, the yeast fitness is at most 0.5.

In the case of A14C C34U A37G, the yeast fitness was determined as 0.507.

Turning to A21U G25A G51A C60A, the yeast fitness was at most 0.5.

On to C29G U32C A36G, for which the yeast fitness was found to be 0.597.

For C4U G23A U28C G56C, the yeast fitness is at most 0.5.

As for C11A G17A C33U A70C, the yeast fitness is at most 0.5.

For C5U A15G C66U, the yeast fitness was determined as 0.632.

As to G56A A70G, the yeast fitness is 0.886.

Consider A36U G56C A65C, for which the yeast fitness was at most 0.5.

In the case of C31U C46A, the yeast fitness came out at 1.01.

Regarding A14C C30A C31U A36U, the yeast fitness was at most 0.5.

Take C27U U28G C29G: the yeast fitness is at most 0.5.

For C11G A21U C24U C66U, the yeast fitness was 0.631.

As to C60A C66U, the yeast fitness is 0.608.

In the case of C30A A37C G41A A43U G44C, the yeast fitness was at most 0.5.

Turning to C5G G9C G67A, the yeast fitness is at most 0.5.

For the variant U2A C5A C31A A43G A45C, the yeast fitness is at most 0.5.

G17C A42C: the yeast fitness turned out to be 0.618.

On to C22G C31G U54G, for which the yeast fitness amounted to 0.595.

Take A14C A20C: the yeast fitness was found to be 0.533.

With G17C G39A G52A, the yeast fitness is at most 0.5.

In the case of G10C C27U G63C, the yeast fitness is at most 0.5.

In the case of G17C U19C A20G G68U, the yeast fitness was at most 0.5.

With U8G U47G C49A A69U, the yeast fitness was at most 0.5.

In the case of C34U G58C C62G G67A, the yeast fitness is at most 0.5.

Take U7G A15U C62U C66A: the yeast fitness is at most 0.5.

As to U19C A20G G67A A69U, the yeast fitness is at most 0.5.

For the variant U3C C49G G63C, the yeast fitness amounted to 0.617.

Regarding A42U G44C A65C, the yeast fitness was at most 0.5.

With C34U A42C, the yeast fitness came to 0.664.

Turning to C31A A43C A45C, the yeast fitness was at most 0.5.

Take G6A U8C G18C A21C C33A: the yeast fitness is at most 0.5.

U3G C62G: the yeast fitness came to 0.739.

C5G C11G A14U A15U A65G: the yeast fitness is at most 0.5.

For the variant A20U A43C U54C, the yeast fitness was at most 0.5.

Take C22G C34U C66U: the yeast fitness is at most 0.5.

As for C49G A70C, the yeast fitness worked out at 0.845.

Consider C49U A57U U59C, for which the yeast fitness came to 0.536.

For C24G C33U A37U C49G U64C, the yeast fitness was at most 0.5.

For C11U C46G G51A, the yeast fitness was found to be 0.571.

In the case of C29A U35G, the yeast fitness was at most 0.5.

Take C29A A36U G50C C55G C61G: the yeast fitness is at most 0.5.

As for C29G C31A A43C G67A, the yeast fitness was at most 0.5.

On to G10C C11G, for which the yeast fitness is 0.682.

Take C4A G9A C24U C30U A36G G67A: the yeast fitness came to 0.565.

Take C34A A40U: the yeast fitness stood at 0.705.

For C46G C49U A65U A69C, the yeast fitness was at most 0.5.

Regarding C5A U35G C60G, the yeast fitness was at most 0.5.

With G44C G58C C66U, the yeast fitness is 0.653.

Take A15G C29G A37U: the yeast fitness was at most 0.5.

On to A20G C60G C66G A69G, for which the yeast fitness was determined as 0.554.

Consider U3G C11U G68A, for which the yeast fitness was at most 0.5.

For the variant G39A G68C, the yeast fitness is 0.806.

For the variant C33A U54G A70C, the yeast fitness is at most 0.5.

Take U19C A20U C61G C66U A69U: the yeast fitness is at most 0.5.

Turning to C5U A14G A21U A36U G48C C55U, the yeast fitness is 0.627.

For G12C U47A U54C, the yeast fitness stood at 0.519.

Take A21C G23U: the yeast fitness turned out to be 0.714.

For C24U G51C G68A, the yeast fitness was at most 0.5.

For C4U A37C G50C A57G, the yeast fitness is at most 0.5.

Take U16G C22A A57G: the yeast fitness is at most 0.5.

Take U8G U35G A70C: the yeast fitness came to 0.536.

With A15U A21C C24G C62G, the yeast fitness was at most 0.5.

For U13A A43G A45G G50C C60A A69C, the yeast fitness came to 0.534.

On to C4U G10A C22G, for which the yeast fitness was 0.642.

G9A A40U C62G: the yeast fitness came to 0.593.

As to C4A G23A U35C G56A, the yeast fitness is at most 0.5.

For C4A C5U C34U, the yeast fitness is at most 0.5.

For the variant U8C A14G U32A, the yeast fitness is 0.538.

In the case of C11A U13C C27A C60A, the yeast fitness is at most 0.5.

Turning to C4U C27U G39C G52A G56A, the yeast fitness worked out at 0.614.

As for G10A U26C C29G C31U, the yeast fitness was at most 0.5.

Consider U32C C49U G50C, for which the yeast fitness was found to be 0.638.

With C4G U8A G12A G48A C62U, the yeast fitness is at most 0.5.

Take U2A C11A C46U C49U: the yeast fitness was at most 0.5.

Regarding C5G U13C A21C A70C, the yeast fitness was at most 0.5.

In the case of G9A U32G, the yeast fitness came out at 0.616.

For the variant G6U U32A G56C, the yeast fitness was at most 0.5.

On to A21U A45U, for which the yeast fitness was 0.676.

As to A40G A42U G67C, the yeast fitness was at most 0.5.

In the case of G6C A20G C22U, the yeast fitness is at most 0.5.

G10C C60U G63C: the yeast fitness was at most 0.5.

Regarding G44A C60G, the yeast fitness was 0.667.

A21G C24U G51C: the yeast fitness is at most 0.5.

Turning to A15U G67A, the yeast fitness was found to be 0.654.

As to C34U C62U, the yeast fitness was 0.673.

Turning to C5A C11G G48C G67C, the yeast fitness was at most 0.5.

Regarding C27G A37G G52U, the yeast fitness was at most 0.5.

As to G9C U28C G44C, the yeast fitness came to 0.619.

Take A37G G56C A69C: the yeast fitness is at most 0.5.

Take U28G A70G: the yeast fitness came out at 0.826.

For the variant A20C C34A A37G C46A A70C, the yeast fitness is at most 0.5.

In the case of A14C C30A C66U A70G, the yeast fitness is 0.622.

Turning to C22G U32C A69U, the yeast fitness was determined as 0.705.

For C5U U8A C61U, the yeast fitness is 0.548.

For the variant G17A C33A A37U A57G, the yeast fitness was at most 0.5.

On to U8G C24G C55A A65U, for which the yeast fitness was at most 0.5.

For U16C G41A C49U, the yeast fitness was found to be 0.605.

Turning to U7G C49U, the yeast fitness was found to be 0.957.

For the variant U35G U64C A65U, the yeast fitness is at most 0.5.

Take C5G G17A A20C: the yeast fitness is at most 0.5.

On to U2C U32A A65G, for which the yeast fitness was at most 0.5.

U3A U13C G68A: the yeast fitness was 0.528.

In the case of U7A C46G C66G, the yeast fitness turned out to be 0.547.

C5U G10A A14U C31A C46A A65U: the yeast fitness is at most 0.5.

C49G G56A A69C: the yeast fitness came to 0.73.

Take C11U U28C C29G A57G: the yeast fitness was at most 0.5.

For the variant U32C G48A, the yeast fitness came to 0.76.

For A20C C27U C55U, the yeast fitness came out at 0.76.

As for C30G G58C, the yeast fitness was 0.637.

With U8A C29U C31A G38A, the yeast fitness is at most 0.5.

G48A G56C: the yeast fitness amounted to 0.618.

With C4U A21C G25A C30A C31G U32C G41C, the yeast fitness was at most 0.5.

As for G9U C27U C29A C31A, the yeast fitness was at most 0.5.

As for A20U A40G A42G G50A, the yeast fitness was at most 0.5.

Consider G23C G39A, for which the yeast fitness stood at 0.669.

As to C22G A36C U54C C55U C60A C62G A69U, the yeast fitness is at most 0.5.

Consider G6C C24U G52A, for which the yeast fitness is at most 0.5.

Turning to C22U G39A C49G, the yeast fitness was at most 0.5.

As for U28A A69C, the yeast fitness stood at 0.88.

As to U2A G50C C55G C62G, the yeast fitness was at most 0.5.

With G25A A40C A65C, the yeast fitness was found to be 0.739.

As to U64C A70G, the yeast fitness stood at 0.844.

With G10C A14C C27A C29G A57C A65U, the yeast fitness is at most 0.5.

For C4G C5G C29A C34U A42U G50C, the yeast fitness was found to be 0.531.

For A37C U47C G51A, the yeast fitness is at most 0.5.

For C4U G50A G67A, the yeast fitness was determined as 0.553.

As to C33G A42G G52A A70U, the yeast fitness is at most 0.5.

As for G9A C62A C66U, the yeast fitness is at most 0.5.

For the variant C5U A65U G67A, the yeast fitness is 0.921.

Regarding C30G G56C C62U, the yeast fitness was at most 0.5.

As for C5U A37C A43C A45C, the yeast fitness is at most 0.5.

In the case of C5G A14U G25A C33A C61U, the yeast fitness was at most 0.5.

Turning to A14C A21C C46A, the yeast fitness was 0.604.

As to G9A G23C C30G A40U C46U, the yeast fitness worked out at 0.58.

With A40U U64A, the yeast fitness was determined as 0.675.

G58C C60U C66G: the yeast fitness was at most 0.5.

C11G G12C C60G: the yeast fitness was at most 0.5.

Turning to U3G C46A, the yeast fitness came out at 0.802.

For the variant G12A A43U A45C, the yeast fitness is at most 0.5.

In the case of U2A C11U G17A U64G, the yeast fitness is at most 0.5.

With G12A U16G C49U G63A, the yeast fitness came to 0.705.

On to C22U U35C A37C, for which the yeast fitness is at most 0.5.

For U8G A14C G17C C61G, the yeast fitness was at most 0.5.

For C4G G56C A70G, the yeast fitness was at most 0.5.

Regarding C29U A43C G51A, the yeast fitness is at most 0.5.

As for C5U G18A U28A G56A C61G, the yeast fitness amounted to 0.626.

As to A45U G48C A57C G67U, the yeast fitness is at most 0.5.

C46G A69C: the yeast fitness stood at 0.972.

As for A40U U54C C62U, the yeast fitness came to 0.528.

As for A37G A69C, the yeast fitness came out at 0.97.

Turning to G17A A20C G25A, the yeast fitness came to 0.506.

Consider C22G C31U G39A, for which the yeast fitness turned out to be 0.636.

For C33U A43C G63C, the yeast fitness was at most 0.5.

Take C11A C22U U54C: the yeast fitness was at most 0.5.

Turning to C4G C5A A21C U54A A65U A69C, the yeast fitness was at most 0.5.

Turning to C24A C33U, the yeast fitness is 0.601.

Turning to G9C C46G C61G A65C, the yeast fitness was at most 0.5.

With G41A A42C, the yeast fitness amounted to 0.726.

On to G41A A42G, for which the yeast fitness is 0.911.

As for G17A U26C, the yeast fitness stood at 0.784.
